Measurements as given in ChEMBL document CHEMBL1944595, “1,4-diarylpiperazines and analogs as anti-tubercular agents: synthesis and biological evaluation” (Eur J Med Chem, 2012).
Values after ≈ are worked out from the molar mass of the structure shown.

Experiments:
Assay type in all cases: functional
[1] = system: Mycobacterium tuberculosis; test: Antibacterial activity against Mycobacterium tuberculosis H37Rv harboring pSMT1 encoding Vibrio harveyi luxAB gene at 1 uM after 7 days by luminometric analysis; settings: 168 h, read-out: GI
Outline: (§1)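 Same extracellular assay. Bacteria seeded at 1000 RLU per well in Sauton + 10% FCS. Compounds added from 1 mM DMSO stocks to final 10, 1 or 0.1 per well. Incubated 7 days at 37 °C, 5% CO2. Wells harvested, washed four times with PBS and pooled. 1% n-decanal added and luminescence read over 10 s. Percent growth inhibition calculated against untreated control cultures.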

[2] = system: Mycobacterium tuberculosis; test: Antibacterial activity against Mycobacterium tuberculosis H37Rv harboring pSMT1 encoding Vibrio harveyi luxAB gene at 10 uM after 7 days by luminometric analysis; settings: 168 h, read-out: GI; outline: as §1
[3] = system: Mycobacterium tuberculosis; test: Antibacterial activity against Mycobacterium tuberculosis H37Rv harboring pSMT1 encoding Vibrio harveyi luxAB gene at 0.1 uM after 7 days by luminometric analysis; settings: 168 h, read-out: GI; outline: as §1
[4] = system: Mycobacterium tuberculosis; test: Antibacterial activity against Mycobacterium tuberculosis H37Rv harboring pSMT1 encoding Vibrio harveyi luxAB gene infected in mouse J774.A1 cells at 2 uM after 5 days by luminometric analysis; settings: J774.A1, 120 h, read-out: GI
Outline: (§2)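 J774.A1 macrophages seeded at 40 000 per well and rested overnight. Infected with 4000 RLU of luminescent H37Rv (MOI 0.1) in DMEM with penicillin/Fungizone, with compound dilutions added. Treated 5 days, then washed, given 1 h 1% gentamicin, and lysed with 1% Triton X-100. Lysate luminescence read over 10 s with n-decanal. Inhibition relative to untreated infected cells; six replicate cultures.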

[5] = system: Mycobacterium tuberculosis; test: Antibacterial activity against Mycobacterium tuberculosis H37Rv harboring pSMT1 encoding Vibrio harveyi luxAB gene infected in mouse J774.A1 cells at 1 uM after 5 days by luminometric analysis; settings: J774.A1, 120 h, read-out: GI; outline: as §2
[6] = system: Mycobacterium tuberculosis; test: Antibacterial activity against Mycobacterium tuberculosis H37Rv harboring pSMT1 encoding Vibrio harveyi luxAB gene infected in mouse J774.A1 cells at 0.5 uM after 5 days by luminometric analysis; settings: J774.A1, 120 h, read-out: GI; outline: as §2
[7] = system: Mycobacterium tuberculosis; test: Antibacterial activity against Mycobacterium tuberculosis H37Rv harboring pSMT1 encoding Vibrio harveyi luxAB gene after 7 days by luminometric analysis; settings: 168 h
[8] = system: Mycobacterium tuberculosis; test: Antimicrobial activity against multidrug-resistant Mycobacterium tuberculosis LAM1 by BACTEC 460-TB method
Outline: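 Clinical MDR LAM-1 isolate, resistant to isoniazid, rifampicin, rifabutin and prothionamide. Pre-cultured in 7H9-based BACTEC vial to growth index 300. 100 µL inoculated into a new vial with compound dilutions prepared in 7H9 + 10% OADC. GI read daily. MIC99 determined by comparison with an untreated culture diluted 100-fold at inoculation.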

Row | SMILES | inhibition of growth at 1 µM [1] [%] | inhibition of growth at 10 µM [2] [%] | inhibition of growth at 0.1 µM [3] [%] | inhibition in vivo at 2 µM [4] [%] | inhibition in vivo at 1 µM [5] [%] | inhibition in vivo at 0.5 µM [6] [%] | MIC50 [7] [µM] | MIC99 [8] [µM]
1 | O=[N+]([O-])c1ccc(N2CCN(c3ccccc3)CC2)cc1 | < 10 | 26 | < 10 |  |  |  |  | 
2 | O=[N+]([O-])c1ccc(NCCNc2ccc([N+](=O)[O-])cc2)cc1 | < 10 | 16 | < 10 |  |  |  |  | 
3 | O=[N+]([O-])c1ccc(N2CCN(c3ccc([N+](=O)[O-])cc3)CC2)cc1 | 10 | 13 | < 10 |  |  |  |  | 
4 | Nc1ccc(N2CCN(c3ccccc3)CC2)cc1 | < 10 | 30 | < 10 |  |  |  |  | 
5 | N#Cc1ccc(N2CCN(c3ccccc3)CC2)cc1 | < 10 | 23 | < 10 |  |  |  |  | 
6 | Nc1ccc(N2CCN(c3ccc(N)cc3)CC2)cc1 | 10 | 27 | < 10 |  |  |  |  | 
7 | N#Cc1ccc(N2CCN(c3ccc(C#N)cc3)CC2)cc1 | < 10 | 22 | < 10 |  |  |  |  | 
8 | O=[N+]([O-])c1ccccc1NCCNc1ccccc1[N+](=O)[O-] | < 10 | < 10 | < 10 |  |  |  |  | 
9 | O=[N+]([O-])c1cccc(NCCNc2cccc([N+](=O)[O-])c2)c1 | < 10 | 13 | < 10 |  |  |  |  | 
10 | N#Cc1ccc(NCCNc2ccc(C#N)cc2)cc1 | < 10 | 10 | < 10 |  |  |  |  | 
11 | N#Cc1ccccc1NCCNc1ccccc1C#N | < 10 | < 10 | < 10 |  |  |  |  | 
12 | N#Cc1cccc(NCCNc2cccc(C#N)c2)c1 | < 10 | < 10 | < 10 |  |  |  |  | 
13 | Cl.N=C(N)c1ccc(N2CCN(c3ccccc3)CC2)cc1 | < 10 | 14 | < 10 | 1.83 | 0.41 | -0.47 | 29.6 | 
14 | CNC(=N)c1ccc(N2CCN(c3ccccc3)CC2)cc1.Cl | < 10 | 16 | < 10 | 14.9 | 6.43 | -0.8 | 15.9 | 
15 | CCNC(=N)c1ccc(N2CCN(c3ccccc3)CC2)cc1.Cl | < 10 | 10 | < 10 | 22.5 | 13.4 | 3.93 | 11.9 | 
16 | CCCNC(=N)c1ccc(N2CCN(c3ccccc3)CC2)cc1.Cl | < 10 | 33 | < 10 | 26.1 | 12.9 | 5.62 | 7.01 | 
17 | CCCCNC(=N)c1ccc(N2CCN(c3ccccc3)CC2)cc1.Cl | < 10 | 66 | < 10 | 50.6 | 31.6 | 25.6 | 2.16 | 
18 | CCCCCNC(=N)c1ccc(N2CCN(c3ccccc3)CC2)cc1.Cl | 39 | 95 | < 10 | 64.7 | 53.6 | 44.7 | 1.2 | 3.85
19 | CCCCCCNC(=N)c1ccc(N2CCN(c3ccccc3)CC2)cc1.Cl | 91 | 99 | 49 | 88.1 | 79.2 | 67.1 | 0.264 | 2.11
20 | CCCCCCCNC(=N)c1ccc(N2CCN(c3ccccc3)CC2)cc1.Cl | 94 | 100 | 47 | 83.3 | 64.2 | 61.1 | 0.091 | 1.48
21 | CCCCCCCCNC(=N)c1ccc(N2CCN(c3ccccc3)CC2)cc1.Cl | 94 | 100 | 61 | 71.6 | 31.1 | 15.2 | 0.072 | 1.17
22 | CCCCCCCCCCCCNC(=N)c1ccc(N2CCN(c3ccccc3)CC2)cc1.Cl | 97 | 100 | 68 | 44.9 | 23.4 | 10.7 | 0.052 | 0.95
23 | CCC(CC)NC(=N)c1ccc(N2CCN(c3ccccc3)CC2)cc1 | 19 | 67 | < 10 |  |  |  |  | 
24 | N=C(N)c1ccc(NCCNc2ccccc2)cc1 | < 10 | < 100 | < 10 |  |  |  |  | 
25 | CCC(CC)NC(=N)c1ccc(NCCNc2ccccc2)cc1 | 19 | 63 | 10 |  |  |  |  | 
26 | CCCCCCNC(=N)c1ccc(NCCNc2ccccc2)cc1 | 48 | 93 | 23 |  |  |  |  | 
27 | N=C(NCCc1ccccc1)c1ccc(N2CCN(c3ccccc3)CC2)cc1 | 56 | 97 | < 10 |  |  |  |  | 
28 | NNC(=O)c1ccncc1 [ISONIAZID] | 100 | 100 | 98 | 51.4 | 29.4 | 9.77 | 0.465 (≈ 0.0638 µg/mL) | 
